Results of several laboratories.
Compare with care: the assays were run in different laboratories.
Effect on: cell growth or viability

Compound | cell line | method | concentration | time | measurement | result
COC(=O)CNC(=O)C(=O)OC | HBL1 | ATP luminescence | 1 µM | 5 days | viability | 93.3%
OCCc1ccc(-c2nn(Cc3ccccc3)c3ccccc23)o1 | RBE | ATP luminescence | 46 µM | 72 h | inhibition | 21%
O=C(CCCCCCC(=O)Nc1ccccc1)NO | HBL1 | ATP luminescence | 0.5 µM | 5 days | viability | 49.7%
COc1cnccc1Cn1nc(-c2ccc(CO)o2)c2ccccc21 | RBE | ATP luminescence | 46 µM | 72 h | inhibition | 85%
O=C(NO)c1ccc(CC(=O)N(CCO)c2ccccc2)cc1 | HBL1 | ATP luminescence | 1 µM | 5 days | viability | 107%
Cc1n[nH]c2ccc3nc(-c4ccc(C(=O)NCCN(C)C)cc4F)c4c(c3c12)CCCCC4 | MV4-11 | resazurin |  | 72 h | GI50 | 88 nM
C=C(NC(=O)C(=C)NC(=O)c1csc(C2=N[C@@H]3c4csc(n4)[C@H]4NC(=O)c5csc(n5)[C@H]([C@](C)(O)[C@@H](C)O)NC(=O)[C@H]5CSC(=N5)/C(=C/C)NC(=O)[C@H]([C@@H](C)O)NC(=O)c5csc(n5)[C@]3(CC2)NC(=O)[C@H](C)NC(=O)C(=C)NC(=O)[C@H](C)NC(=O)[C@H]([C@@H](C)CC)N[C@@H]2C=Cc3c([C@H](C)O)cc(nc3[C@H]2O)C(=O)O[C@@H]4C)n1)C(N)=O | C4-2 |  |  |  | EC50 | 7300 nM
CCN(CC)CCNC(=O)c1ccc(-c2nc3ccc4[nH]ncc4c3c3c2CCCC3)cc1 | MV4-11 | resazurin |  | 72 h | GI50 | 440 nM
O=C(Nc1cccc(Br)c1)c1cccc(S(=O)(=O)N2CCCCCC2)c1 | HBL1 | ATP luminescence | 0.5 µM | 5 days | viability | 110%
CN(C)CCNC(=O)c1ccc(-c2nc3ccc4[nH]ncc4c3c3c2CCC3)cc1 | MV4-11 | resazurin |  | 72 h | GI50 | 100 nM
C[C@H](Nc1ccc2c(c1)OCCn1cc(N3C(=O)OC[C@H]3C(F)F)nc1-2)C(N)=O | IM95 | ATP luminescence |  | 5 days | EC50 | 388 nM
CC(c1ccccc1)n1nc(-c2ccc(CO)o2)c2ccccc21 (stereo not shown) | RBE | ATP luminescence | 46 µM | 72 h | inhibition | 76%
O=C(/C=C/c1cccc(C(=O)NO)c1)NO | HBL1 | ATP luminescence | 1 µM | 5 days | viability | 37.7%
CCN(Cc1cccc(C)c1)c1ccc(CO)c(Cl)c1 | RBE | ATP luminescence | 46 µM | 72 h | inhibition | 85%
CCNc1nc2ccc(-c3c/c(=N\c4ccccc4NC(=O)CCN)c4ccccc4o3)cc2o1 | MDA-MB-468 | CCK-8 | 1 µM |  | inhibition | 31.4%
Cc1n[nH]c2ccc3nc(-c4ccc(C(=O)N(C)CCN(C)C)cc4)c4c(c3c12)CCC(F)(F)C4 | MV4-11 | resazurin |  | 72 h | GI50 | 814 nM
O=C(Nc1ccc(Cl)cc1)C1CCCN(C(=O)c2cc(C(F)(F)F)cc(C(F)(F)F)c2)C1 (racemic) | HBL1 | ATP luminescence | 1 µM | 5 days | viability | 92.8%

Compound | cell line | method | concentration | time | measurement | result
Cc1n[nH]c2ccc3nc(-c4ccc(C(=O)NCCN(C)C)cc4)c4c(c3c12)CCCCC4 | MV4-11 | resazurin |  | 72 h | GI50 | 98 nM
O=C(CCCCCCSc1ccc2ccccc2c1)NO | HBL1 | ATP luminescence | 1 µM | 5 days | viability | 98.6%
NC(=O)C1CCCN1C(=O)Nc1ccccc1/N=c1\cc(-c2ccc3c(c2)OCCO3)oc2cc(F)ccc12 (stereo not shown) | MDA-MB-468 | CCK-8 | 1 µM |  | inhibition | 3.25%
CCc1nc(C(N)=O)c(Nc2ccc(N3CCC(N4CCN(C)CC4)CC3)c(OC)c2)nc1NC1CCOCC1 | MV4-11 | resazurin |  | 72 h | GI50 | 26 nM
OCc1ccc(-c2nn(Cc3cncnc3)c3ccccc23)o1 | RBE | ATP luminescence | 46 µM | 72 h | inhibition | 71%
Nc1nc2ccc(-c3c/c(=N\c4ccccc4NC(=O)C4CCNC4)c4ccccc4o3)cc2o1 (stereo not shown) | MDA-MB-468 | CCK-8 | 1 µM |  | inhibition | 55.6%
OCc1ccc(-c2nn(Cc3cccc(F)c3)c3ccccc23)o1 | RBE | ATP luminescence | 46 µM | 72 h | inhibition | 60%
NCC(=O)Nc1ccccc1/N=c1\cc(-c2ccc3c(c2)OCO3)oc2c(N)cccc12 | MDA-MB-468 | CCK-8 | 1 µM |  | inhibition | -4.61%
CN(C)CCNC(=O)c1ccc(-c2nc3ccc4[nH]ncc4c3c3c2CC(F)(F)CC3)cc1 | MV4-11 | resazurin |  | 72 h | GI50 | 112 nM
COc1ccc2/c(=N/c3ccccc3NC(=O)[C@@H](N)C(C)(C)C)cc(-c3ccc4c(c3)OCO4)oc2c1 | MDA-MB-468 | CCK-8 | 1 µM |  | inhibition | 2.98%
OCc1ccc(-c2nn(Cc3ccccc3)c3ncccc23)o1 | RBE | ATP luminescence | 46 µM | 72 h | inhibition | 51%
COc1ccc2/c(=N/c3ccccc3NC(=O)CN)cc(-c3ccc4c(c3)OCCO4)oc2c1 | MDA-MB-468 | CCK-8 | 1 µM |  | inhibition | 15.2%
CC1c2ccccc2CCN1c1ccc(CO)c(Cl)c1 (stereo not shown) | RBE | ATP luminescence | 46 µM | 72 h | inhibition | 91%
COc1ccc2/c(=N/c3ccccc3NC(=O)[C@@H](N)CO)cc(-c3ccc4c(c3)OCCO4)oc2c1 | MDA-MB-468 | CCK-8 | 1 µM |  | inhibition | 15.1%
CN(C)CCNC(=O)c1ccc(-c2nc3ccc4[nH]ncc4c3c3c2CCCC3)c(F)c1 | MV4-11 | resazurin |  | 72 h | GI50 | 127 nM
CC(=O)OC[C@H]1O[C@@H](n2cnc(N)nc2=O)[C@H](OC(C)=O)[C@@H]1OC(C)=O | HBL1 | ATP luminescence | 0.1 µM | 5 days | viability | 105%
COCCC(=O)Nc1ccccc1/N=c1\cc(-c2ccc3c(c2)OCO3)oc2ccccc12 | MDA-MB-468 | CCK-8 | 1 µM |  | inhibition | 2.51%
